Test results published in paper PMC6220817 (Chemistry (Weinheim an Der Bergstrasse, Germany), 2018).
Ends that are not written are not given here. TMR‑5‑maleimide = tetramethylrhodamine-5-maleimide

How the values were obtained:
tubulin [1] = settings: Reported value for the binding to tubulin; cited from earlier work
tubulin [2] = target: tubulin (Sus scrofa, UniProt P02550+P02554); experiment: Turbidity measurement of tubulin polymerization; assay type: biochemical, porcine; settings: 10 μM compound, 4 μM tubulin, 1 mM GTP; for Stability of treated microtubules on cooling (turbidity): cooled to 4 °C for 15 min; for Turbidity (optical density at 350 nm) / tubulin polymerization: BRB80, 37 °C, 60 min
Sequence of tubulin (Sus scrofa, UniProt P02550+P02554) (P02554 whole entry): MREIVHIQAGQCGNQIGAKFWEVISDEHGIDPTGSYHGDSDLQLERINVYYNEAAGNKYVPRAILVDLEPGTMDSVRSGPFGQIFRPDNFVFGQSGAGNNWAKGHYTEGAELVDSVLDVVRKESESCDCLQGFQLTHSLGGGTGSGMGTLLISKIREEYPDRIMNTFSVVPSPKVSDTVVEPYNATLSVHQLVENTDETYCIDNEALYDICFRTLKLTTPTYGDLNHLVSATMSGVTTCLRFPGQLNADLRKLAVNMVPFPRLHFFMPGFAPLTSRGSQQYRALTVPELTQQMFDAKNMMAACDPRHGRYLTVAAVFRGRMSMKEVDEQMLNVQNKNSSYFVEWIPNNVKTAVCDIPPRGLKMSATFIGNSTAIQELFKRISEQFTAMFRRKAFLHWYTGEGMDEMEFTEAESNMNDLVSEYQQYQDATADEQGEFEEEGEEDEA
Sequence of tubulin (Sus scrofa, UniProt P02550+P02554) (P02550 whole entry): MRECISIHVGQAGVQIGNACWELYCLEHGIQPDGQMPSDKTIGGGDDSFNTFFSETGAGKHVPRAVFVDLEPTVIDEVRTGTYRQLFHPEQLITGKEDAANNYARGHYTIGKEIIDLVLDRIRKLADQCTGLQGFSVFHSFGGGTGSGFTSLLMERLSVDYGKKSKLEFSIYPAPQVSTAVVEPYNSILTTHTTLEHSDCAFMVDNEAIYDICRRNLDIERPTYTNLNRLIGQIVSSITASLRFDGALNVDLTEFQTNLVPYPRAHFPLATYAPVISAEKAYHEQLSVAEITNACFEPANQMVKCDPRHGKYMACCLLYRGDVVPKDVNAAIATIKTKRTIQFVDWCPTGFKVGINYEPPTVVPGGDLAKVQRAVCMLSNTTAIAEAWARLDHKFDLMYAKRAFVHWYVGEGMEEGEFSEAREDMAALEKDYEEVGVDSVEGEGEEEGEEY
Procedure, shortened: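 Porcine brain tubulin (4 μM) with 1 mM GTP in BRB80 (80 mM PIPES pH 6.9, 1 mM MgCl2, 1 mM EGTA) at 37 °C. Test compound or taxol at 10 μM, or none. OD350 read by UV/Vis every 1 min for 60 min. Samples then held at 4 °C for 15 min and read again.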

[3] = target: tubulin (α‐ and β‐tubulin dimer) (porcine (purified from porcine brain)) (UniProt P02550); experiment: equilibrium dialysis
Sequence of tubulin (α‐ and β‐tubulin dimer) (porcine (purified from porcine brain)) (P02550 whole entry, chain 1 of 2): as the sequence (P02550 whole entry) above
Sequence of tubulin (α‐ and β‐tubulin dimer) (porcine (purified from porcine brain)) (P02554 whole entry, chain 2 of 2, further chain): as the sequence (P02554 whole entry) above

CC(=O)O[C@H]1C(=O)[C@@]2(C)[C@H]([C@H](OC(=O)c3ccccc3)[C@]3(O)C[C@H](OC(=O)[C@H](O)[C@@H](NC(=O)c4cccc(N(C)C)c4)c4ccccc4)C(C)=C1C3(C)C)[C@]1(OC(C)=O)CO[C@@H]1C[C@@H]2O [Taxol derivative, N‐debenzoyl‐N‐[3‐(dimethylamino)benzoyl]taxol]
Kd (tubulin [1]): 49 µM

CC(=O)O[C@H]1C(=O)[C@@]2(C)[C@H]([C@H](OC(=O)c3ccccc3)[C@]3(O)C[C@H](OC(=O)[C@H](O)[C@@H](NC(=O)c4ccccc4)c4ccccc4)C(C)=C1C3(C)C)[C@]1(OC(C)=O)CO[C@@H]1C[C@@H]2O [taxol, reference compound]
Stability of treated microtubules on cooling (turbidity) (tubulin [2]): remained stable

H-CGGGKKHVPGGGSVQIVYKPVDL-OH [2N]
Turbidity (optical density at 350 nm) / tubulin polymerization (tubulin [2]): increases the turbidity
Stability of treated microtubules on cooling (turbidity) (tubulin [2]): completely depolymerized

H-KHQPGGGKVQIINKKLDLGGGC-OH [1C]
Turbidity (optical density at 350 nm) / tubulin polymerization (tubulin [2]): less effective

H-KKHVPGGGSVQIVYKPVDLGGGC-OH [2C]
Turbidity (optical density at 350 nm) / tubulin polymerization (tubulin [2]): less effective

H‐Cys(Trt)‐Gly‐Gly‐Gly‐Lys(Boc)‐His(Trt)‐Gln(Trt)‐Pro‐Gly‐Gly‐Gly‐Lys(Boc)‐Val‐Gln(Trt)‐Ile‐Ile‐Asn(Trt)‐Lys(Boc)‐Lys(Boc)‐Leu‐Asp(OtBu)‐Leu‐Alko‐PEG resin [1N]
Turbidity (optical density at 350 nm) / tubulin polymerization (tubulin [2]): less effective

KHQPGGGKVQIINKKLDLGGGC(TMR‑5‑maleimide) [1C‐TMR]
Kd [3]: 16.7 µM

C(TMR‑5‑maleimide)GGGKHQPGGGKVQIINKKLDL [1N‐TMR]
Kd [3]: 3.4 µM
